Reference: ChEMBL document CHEMBL3112579, “Inhibition of 5-oxo-6,8,11,14-eicosatetraenoic acid-induced activation of neutrophils and eosinophils by novel indole OXE receptor antagonists” (J Med Chem, 2014)
Blank lines part the entries; values can stand above or below the compound they belong to. The source made the active and inactive calls. No cut-off for these calls is given here.

How the values were obtained:
Rattus norvegicus = assay: Drug metabolism in […] in presence of NADPH; format: ADME
[1] = Drug metabolism in Sprague-Dawley rat liver homogenates at 20 uM after 60 mins by reversed-phase HPLC analysis in presence of NADPH; format: ADME, tissue-based; conditions: read-out: Drug metabolism
In short: (§1)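 Male Sprague-Dawley rat liver homogenized in 0.25 M sucrose and spun at 600 × g for 10 min. Supernatant (0.8 ml) combined with phosphate buffer pH 7.4 (final 50 mM) and NADPH (final 1 mM). Compound (20 μM) incubated 60 min at 37 °C, stopped with ice-cold MeOH. Products analysed by reversed-phase HPLC with UV detection.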

Liver [2] = assay: Drug metabolism in Sprague-Dawley rat liver homogenates assessed as metabolite retention time at 20 uM by reversed-phase HPLC analysis; format: ADME, tissue-based; conditions: tissue homogenate; in short: as §1
Liver [3] = assay: Drug metabolism in Sprague-Dawley rat liver homogenates in presence of ATP, CoA, L-carnitine, NAD+; format: ADME, tissue-based; conditions: tissue homogenate
Oxoeicosanoid receptor 1 [4] = target: T1, Oxoeicosanoid receptor 1 (Homo sapiens, UniProt Q8TDS5); assay: Potency index, ratio of compound activity to Gue1654 activity for antagonism of OXE receptor (unknown origin) expressed in anti-CD49d-labeled neutrophils assessed as inhibition of 5-oxo-ETE-induced F-actin polymerization
Oxoeicosanoid receptor 1 [5] = target: T1, Oxoeicosanoid receptor 1; assay: Potency index, ratio of compound activity to Gue1654 activity for antagonism of OXE receptor (unknown origin) expressed in anti-CD49d-labeled eosinophils assessed as inhibition of 5-oxo-ETE-induced F-actin polymerization
Oxoeicosanoid receptor 1 [6] = target: T1, Oxoeicosanoid receptor 1; assay: Antagonist activity at OXE receptor (unknown origin) expressed in anti-CD49d-labeled neutrophils assessed as inhibition of 5-oxo-ETE-induced F-actin polymerization preincubated for 5 mins followed by 5-oxo-ETE induction measured after 20 secs by flow cytometric analysis
In short: (§2)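 Unfractionated human leukocytes (dextran sedimentation, hypotonic lysis) stained 30 min on ice with APC-anti-CD49d, 5.5×10^6 cells/ml in PBS with Ca++/Mg++. Preincubated 5 min at 37 °C with vehicle or inhibitor, then 5-oxo-ETE (final 10 nM) for 20 s. Fixed in formaldehyde (final 8.5%), permeabilized with lysophosphatidylcholine, NBD-phalloidin (final 0.3 μM) overnight at 4 °C, flow cytometry. Eosinophils gated as high side scatter/high CD49d, neutrophils as high side scatter/low CD49d.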

Oxoeicosanoid receptor 1 [7] = target: T1, Oxoeicosanoid receptor 1; assay: Antagonist activity at OXE receptor (unknown origin) expressed in anti-CD49d-labeled eosinophils assessed as inhibition of 5-oxo-ETE-induced F-actin polymerization preincubated for 5 mins followed by 5-oxo-ETE induction measured after 20 secs by flow cytometric analysis
In short: as §2, with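 “s.” for “s. Fixed in formaldehyde (final 8.5%), permeabilized with lysophosphatidylcholine, NBD-phalloidin (final 0.3 μM) overnight at 4 °C, flow cytometry.”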

Homo sapiens = species on record: Homo sapiens; assay: Antagonist activity at interleukin-8 receptor (unknown origin) expressed in indo-1 loaded neutrophils assessed as inhibition of IL-8-induced calcium mobilization by spectrofluorometric analysis
In short: (§3)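 Human blood neutrophils (dextran sedimentation, Ficoll, hypotonic lysis) loaded with indo-1 AM. Ca++ 1.8 mM and Mg++ 1 mM added to the cuvette. Read at 37 °C with stirring, ex 331/em 410 nm. Vehicle or antagonist (10 μM) added, 5-oxo-ETE (10 nM) 2 min later, second agonist (LTB4, PAF, fMLP or IL-8) after a further 2 min, digitonin (0.1%) 1 min later for maximal fluorescence. Two independent experiments.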

[8] = target: T2, fMet-Leu-Phe receptor (Homo sapiens) (UniProt P21462); assay: Antagonist activity at FPR1 receptor (unknown origin) expressed in indo-1 loaded neutrophils assessed as inhibition of fMLP-induced calcium mobilization at 10 uM by spectrofluorometric analysis; format: functional; in short: as §3
T2 sequence (whole entry): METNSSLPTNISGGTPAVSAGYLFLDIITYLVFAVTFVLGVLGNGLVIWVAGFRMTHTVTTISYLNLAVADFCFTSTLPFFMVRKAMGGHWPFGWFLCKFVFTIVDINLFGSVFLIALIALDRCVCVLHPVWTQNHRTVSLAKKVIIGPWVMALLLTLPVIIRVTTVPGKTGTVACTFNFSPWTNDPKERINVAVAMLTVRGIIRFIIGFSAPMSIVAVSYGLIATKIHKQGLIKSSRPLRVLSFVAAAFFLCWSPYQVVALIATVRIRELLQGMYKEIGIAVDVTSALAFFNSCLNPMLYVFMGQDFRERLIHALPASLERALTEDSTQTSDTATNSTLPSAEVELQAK

[9] = target: Platelet-activating factor receptor (Homo sapiens) (UniProt P25105); assay: Antagonist activity at PAF receptor (unknown origin) expressed in indo-1 loaded neutrophils assessed as inhibition of PAF-induced calcium mobilization at 10 uM by spectrofluorometric analysis; format: functional; in short: as §3
[10] = target: Leukotriene B4 receptor 1 (Homo sapiens) (UniProt Q15722); assay: Antagonist activity at LTB4 receptor (unknown origin) expressed in indo-1 loaded neutrophils assessed as inhibition of LTB4-induced calcium mobilization at 10 uM by spectrofluorometric analysis; format: functional; in short: as §3
Oxoeicosanoid receptor 1 [11] = target: T1, Oxoeicosanoid receptor 1; assay: Antagonist activity at OXE receptor (unknown origin) expressed in indo-1 loaded neutrophils assessed as inhibition of 5-oxo-ETE-induced calcium mobilization incubated for 2 mins prior to 5-oxo-ETE induction by spectrofluorometric analysis; format: functional
Oxoeicosanoid receptor 1 [12] = target: T1, Oxoeicosanoid receptor 1; assay: Antagonist activity at OXE receptor in human neutrophils assessed as inhibition of 5-oxo-ETE-induced calcium mobilization by spectrofluorometric analysis; format: functional
In short: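 Indo-1 AM-loaded human neutrophils (dextran, Ficoll, hypotonic lysis) in PBS with Ca++ 1.8 mM and Mg++ 1 mM, stirred at 37 °C, ex 331/em 410 nm. Vehicle (DMSO) or antagonist at varied concentrations, then 5-oxo-ETE (final 10 nM) 2 min later, then digitonin (0.1%) 1 min later for maximal signal. IC50s are means ± SE of per-experiment IC50 values.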

Liver [13] = assay: Drug metabolism in Sprague-Dawley rat liver homogenates assessed as retention time of unmetabolized compound at 20 uM by reversed-phase HPLC analysis; format: ADME, tissue-based; conditions: tissue homogenate; in short: as §1

T1 sequence (Q8TDS5 whole entry): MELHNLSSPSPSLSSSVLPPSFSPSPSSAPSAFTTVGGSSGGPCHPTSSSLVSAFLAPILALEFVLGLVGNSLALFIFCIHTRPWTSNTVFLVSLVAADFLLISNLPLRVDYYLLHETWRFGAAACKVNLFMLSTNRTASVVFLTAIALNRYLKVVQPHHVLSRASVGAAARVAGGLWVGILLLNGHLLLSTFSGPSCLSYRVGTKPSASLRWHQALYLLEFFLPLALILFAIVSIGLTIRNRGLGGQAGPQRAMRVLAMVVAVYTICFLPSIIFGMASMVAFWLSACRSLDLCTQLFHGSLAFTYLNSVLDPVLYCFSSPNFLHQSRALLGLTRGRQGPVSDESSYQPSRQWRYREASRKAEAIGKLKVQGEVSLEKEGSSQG
Sequence of Leukotriene B4 receptor 1 (Homo sapiens) (Q15722 whole entry): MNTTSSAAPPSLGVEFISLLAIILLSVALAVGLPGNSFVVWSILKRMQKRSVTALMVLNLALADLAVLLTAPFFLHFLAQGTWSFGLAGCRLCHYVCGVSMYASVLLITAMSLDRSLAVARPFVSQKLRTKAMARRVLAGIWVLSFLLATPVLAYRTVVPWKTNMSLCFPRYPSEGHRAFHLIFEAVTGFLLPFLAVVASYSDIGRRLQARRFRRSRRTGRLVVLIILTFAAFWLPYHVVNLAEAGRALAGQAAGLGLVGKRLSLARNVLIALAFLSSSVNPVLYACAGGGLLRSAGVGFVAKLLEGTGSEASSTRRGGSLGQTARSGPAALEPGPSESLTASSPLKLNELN
Sequence of Platelet-activating factor receptor (Homo sapiens) (P25105 whole entry): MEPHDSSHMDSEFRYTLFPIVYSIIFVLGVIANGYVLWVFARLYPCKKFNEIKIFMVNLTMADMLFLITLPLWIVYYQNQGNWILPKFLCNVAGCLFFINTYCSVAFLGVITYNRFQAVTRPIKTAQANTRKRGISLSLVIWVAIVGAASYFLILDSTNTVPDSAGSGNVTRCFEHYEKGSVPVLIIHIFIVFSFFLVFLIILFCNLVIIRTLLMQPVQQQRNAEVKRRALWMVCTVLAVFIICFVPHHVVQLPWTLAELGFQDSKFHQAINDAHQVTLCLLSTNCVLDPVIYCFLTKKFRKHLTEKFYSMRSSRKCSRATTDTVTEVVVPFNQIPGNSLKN

SMILES: CCCCCCc1c(C(=O)CC(C)CC(=O)O)c2cc(Cl)ccc2n1C (racemic)
Drug metabolism (Rattus norvegicus): Active | metabolised at 1 h, 20 µM [1]: 2% | Retention_time (Liver [2]): 14.1 min | Drug metabolism (Liver [3]): Not Active | Ratio (Oxoeicosanoid receptor 1 [4]): 10 | Ratio (Oxoeicosanoid receptor 1 [5]): 10 | inhibition (Oxoeicosanoid receptor 1 [6]): Active | IC50 (Oxoeicosanoid receptor 1 [7]): 33 nM | inhibition (Homo sapiens): inactive | inhibition [8]: inactive | inhibition [9]: inactive | inhibition [10]: inactive

SMILES: CCCCCCc1c(C)c2ccccc2n1C(=O)CC(C)CC(=O)O (centres undefined)
IC50 (Oxoeicosanoid receptor 1 [11]): 136 nM

SMILES: CCCCCCc1c(C(=O)CC(C)CC(=O)O)c2ccc(Cl)cc2n1C (centres undefined)
IC50 (Oxoeicosanoid receptor 1 [11]): 81 nM

SMILES: CCCCCCc1cc2ccc(OC)cc2n1C(=O)CC(C)CC(=O)O (centres undefined)
IC50 (Oxoeicosanoid receptor 1 [11]): 323 nM

SMILES: CCCCCCc1cc2cc(Cl)ccc2n1C(=O)CC(C)CC(=O)O (centres undefined)
IC50 (Oxoeicosanoid receptor 1 [11]): 141 nM

SMILES: CCCCCCc1cc2ccc(Cl)cc2n1C(=O)CC(C)CC(=O)O (racemic)
Retention_time (Liver [13]): 30.2 min | Drug metabolism (Rattus norvegicus): Active | metabolised at 1 h, 20 µM [1]: 12% | Retention_time (Liver [2]): 18.2 min | Drug metabolism (Liver [3]): Not Active | inhibition (Oxoeicosanoid receptor 1 [6]): Active | inhibition (Homo sapiens): inactive | inhibition [8]: inactive | inhibition [9]: inactive | inhibition [10]: inactive

SMILES: CCCCCCc1c(C(=O)CC(C)CC(=O)O)c2cc(Br)ccc2n1C (centres undefined)
IC50 (Oxoeicosanoid receptor 1 [11]): 26 nM

SMILES: CCCCCCc1nc2ccccc2cc1C(=O)CCCC(=O)O
IC50 (Oxoeicosanoid receptor 1 [11]): > 30000 nM

SMILES: CCCCCCc1cc2ccc(Br)cc2n1C(=O)CC(C)CC(=O)O (centres undefined)
IC50 (Oxoeicosanoid receptor 1 [11]): 30 nM

SMILES: CCCCCCc1cc2ccccc2n1C(=O)CC(C)(C)CC(=O)O
IC50 (Oxoeicosanoid receptor 1 [11]): 11000 nM

SMILES: CCCCCCc1cc2cc(Br)ccc2n1C(=O)CC(C)CC(=O)O (centres undefined)
IC50 (Oxoeicosanoid receptor 1 [11]): 638 nM

SMILES: O=C(O)CCCC(=O)n1ccc2ccccc21
IC50 (Oxoeicosanoid receptor 1 [11]): > 30000 nM

SMILES: CCCCCCn1cc(C(=O)CCCC(=O)O)c2ccccc21
inhibition (Oxoeicosanoid receptor 1 [11]): Active

SMILES: CCCCCCc1c(C(=O)CC(C)CC(=O)O)c2ccccc2n1C (centres undefined)
IC50 (Oxoeicosanoid receptor 1 [11]): 314 nM

SMILES: CCCCCCc1cc2ccccc2n1C(=O)CC1(CC(=O)O)CC1
IC50 (Oxoeicosanoid receptor 1 [11]): 1630 nM

The next lines start with the values.

IC50 (Oxoeicosanoid receptor 1 [11]): 550 nM
SMILES: CCCCCCCCC/C=C\c1cc2ccccc2n1C(=O)CCCC(=O)O

IC50 (Oxoeicosanoid receptor 1 [11]): 6060 nM
SMILES: CCCCCCc1c(C(=O)CCCC(=O)O)c2ccccc2n1C

IC50 (Oxoeicosanoid receptor 1 [11]): 2150 nM
SMILES: CCCCCc1cc2ccccc2n1C(=O)CCCC(=O)O

IC50 (Oxoeicosanoid receptor 1 [11]): 4030 nM
SMILES: CCCC/C=C/c1cc2ccccc2n1C(=O)CCCC(=O)O

IC50 (Oxoeicosanoid receptor 1 [11]): 570 nM
SMILES: CCCCCCCCc1cc2ccccc2n1C(=O)CCCC(=O)O

IC50 (Oxoeicosanoid receptor 1 [11]): 9750 nM | inhibition (Oxoeicosanoid receptor 1 [11]): 50%
SMILES: CCCCCCc1[nH]c2ccccc2c1C(=O)CCCC(=O)O

IC50 (Oxoeicosanoid receptor 1 [12]): 2500 nM
SMILES: CCCCC/C=C\C[C@H](O)/C=C/C=C/C=C/C(=O)CCCC(=O)O

inhibition (Oxoeicosanoid receptor 1 [11]): Active
SMILES: CCCCCCc1cn(C(=O)CCCC(=O)O)c2ccccc12

IC50 (Oxoeicosanoid receptor 1 [11]): 13700 nM
SMILES: CCCCc1cc2ccccc2n1C(=O)CCCC(=O)O

IC50 (Oxoeicosanoid receptor 1 [11]): 1130 nM
SMILES: CCCCCCc1cc2ccccc2n1C(=O)CCCC(=O)O

IC50 (Oxoeicosanoid receptor 1 [11]): 566 nM
SMILES: CCCCCCc1c(C(=O)CCCC(=O)O)c2cc(Cl)ccc2n1C

inhibition (Oxoeicosanoid receptor 1 [11]): Active
SMILES: CCCCCCc1ccc2ccn(C(=O)CCCC(=O)O)c2c1

inhibition (Oxoeicosanoid receptor 1 [11]): Active
SMILES: CCCCCCc1ccc2c(ccn2C(=O)CCCC(=O)O)c1

IC50 (Oxoeicosanoid receptor 1 [11]): 750 nM
SMILES: CCCCCCCc1cc2ccccc2n1C(=O)CCCC(=O)O

inhibition (Oxoeicosanoid receptor 1 [11]): Active
SMILES: CCCCCCc1cccc2ccn(C(=O)CCCC(=O)O)c12

IC50 (Oxoeicosanoid receptor 1 [12]): 500 nM
SMILES: CCCCC/C=C\C[C@H](O)/C=C/C=C\C=C\C(=O)CCCC(=O)O

IC50 (Oxoeicosanoid receptor 1 [11]): > 30000 nM
SMILES: CCCCCCc1cc2ccccc2n1C(=O)CCC(=O)O

IC50 (Oxoeicosanoid receptor 1 [11]): 700 nM
SMILES: CCCCCCCCCCCc1cc2ccccc2n1C(=O)CCCC(=O)O
